Source: ChEMBL document CHEMBL3091274, “SAR-based optimization of 2-(1H-pyrazol-1-yl)-thiazole derivatives as highly potent EP1 receptor antagonists” (Bioorg Med Chem Lett, 2013)
Values after ≈ are worked out from the molar mass of the structure shown. Values belong to the molecule of their own block, whether it stands above or below them.

Assays:
[1] = target: T1, Prostaglandin E2 receptor EP1 subtype (Homo sapiens, UniProt P34995); assay: Antagonist activity human EP1 receptor assessed as inhibition of PGE2-induced effect by reporter gene assay
T1 sequence (P34995 whole entry): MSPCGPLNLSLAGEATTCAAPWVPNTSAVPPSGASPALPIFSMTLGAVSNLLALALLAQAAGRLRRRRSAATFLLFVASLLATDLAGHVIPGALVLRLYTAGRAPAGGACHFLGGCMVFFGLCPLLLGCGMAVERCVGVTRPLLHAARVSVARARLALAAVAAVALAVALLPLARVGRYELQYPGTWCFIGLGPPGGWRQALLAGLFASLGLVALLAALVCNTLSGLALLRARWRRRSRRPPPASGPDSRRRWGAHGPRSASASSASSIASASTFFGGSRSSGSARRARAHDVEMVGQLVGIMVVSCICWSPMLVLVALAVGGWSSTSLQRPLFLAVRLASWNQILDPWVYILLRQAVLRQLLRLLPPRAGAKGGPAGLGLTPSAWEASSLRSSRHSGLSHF
Summary of the method: (§1)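 Human EP1 receptor-expressing recombinant cells stimulated with PGE2; antagonism read out by reporter-gene assay or by intracellular Ca2+ release; IC50 in nM.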

[2] = target: T2, Prostaglandin E2 receptor EP1 subtype (Homo sapiens) (UniProt P34995); assay: Antagonist activity human EP1 receptor assessed as inhibition of PGE2-induced effect at 1 uM by reporter gene assay relative to control
T2 sequence (whole entry): T1 sequence (P34995 whole entry)

[3] = Oral bioavailability in rat at 10 mg/kg; assay type: ADME, organism-based; settings: in vivo
Summary of the method: (§2)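 Rats (n = 3) given single oral dose, 10 mg/kg; plasma Cmax, AUC and bioavailability derived from pharmacokinetic profile.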

[4] = Cmax in rat at 10 mg/kg, po; assay type: ADME, organism-based; set-up: dose 10 mg/kg, route oral; settings: in vivo; summary of the method: as §2
[5] = AUC (0 to infinity) in rat at 10 mg/kg, po; assay type: ADME, organism-based; set-up: time infinity, dose 10 mg/kg, route oral; settings: plasma; summary of the method: as §2
[6] = target: T3, Thromboxane A2 receptor (Homo sapiens, UniProt P21731); assay: Inhibition of TP receptor (unknown origin)
T3 sequence (P21731 whole entry): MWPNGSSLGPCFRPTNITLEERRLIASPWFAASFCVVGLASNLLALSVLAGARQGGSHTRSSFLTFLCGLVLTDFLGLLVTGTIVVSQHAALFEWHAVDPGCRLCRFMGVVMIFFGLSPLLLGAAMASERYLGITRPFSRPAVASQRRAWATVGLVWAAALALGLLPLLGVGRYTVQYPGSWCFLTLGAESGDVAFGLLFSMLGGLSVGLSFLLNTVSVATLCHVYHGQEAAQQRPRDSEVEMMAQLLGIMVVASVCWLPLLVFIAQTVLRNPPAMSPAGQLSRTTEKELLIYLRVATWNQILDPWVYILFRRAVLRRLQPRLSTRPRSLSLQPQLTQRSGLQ

[7] = test system: Salmonella typhimurium; assay: Genotoxicity in Salmonella typhimurium TA98 by Ames test; assay type: toxicity, organism-based; settings: salmonella enterica subsp. enterica serovar typhimurium
Summary of the method: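 Bacterial reverse mutation (Ames) test in amino acid-requiring Salmonella typhimurium TA98, detecting point mutations.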

[8] = target: Cytochrome P450 3A4 (Homo sapiens, UniProt P08684); assay: Inhibition of human CYP3A4; assay type: ADME
[9] = target: Cytochrome P450 2D6 (Homo sapiens, UniProt P10635); assay: Inhibition of human CYP2D6; assay type: ADME
[10] = target: Cytochrome P450 2C19 (Homo sapiens, UniProt P33261); assay: Inhibition of human CYP2C19; assay type: ADME
[11] = target: Cytochrome P450 2C9 (Homo sapiens, UniProt P11712); assay: Inhibition of human CYP2C9; assay type: ADME
[12] = target: T4, Cytochrome P450 1A2 (Homo sapiens, UniProt P05177); assay: Inhibition of human CYP1A2; assay type: ADME
T4 sequence (P05177 whole entry): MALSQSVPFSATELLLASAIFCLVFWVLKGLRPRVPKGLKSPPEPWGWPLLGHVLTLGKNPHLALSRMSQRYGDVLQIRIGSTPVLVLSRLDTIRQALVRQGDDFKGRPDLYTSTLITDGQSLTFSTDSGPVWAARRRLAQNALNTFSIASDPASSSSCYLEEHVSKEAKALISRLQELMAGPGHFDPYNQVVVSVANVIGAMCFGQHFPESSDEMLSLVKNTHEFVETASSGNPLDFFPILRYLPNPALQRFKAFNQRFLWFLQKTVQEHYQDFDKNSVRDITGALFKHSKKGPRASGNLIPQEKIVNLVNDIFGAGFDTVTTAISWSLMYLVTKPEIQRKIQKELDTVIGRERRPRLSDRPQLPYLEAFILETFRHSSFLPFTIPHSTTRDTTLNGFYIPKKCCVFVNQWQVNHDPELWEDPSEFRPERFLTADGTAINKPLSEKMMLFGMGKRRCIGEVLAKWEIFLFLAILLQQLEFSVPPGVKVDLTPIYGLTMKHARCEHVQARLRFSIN

[13] = Apparent permeability in MDCK cells; assay type: ADME, cell-based, Canis lupus familiaris; settings: dog
Summary of the method: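 Epithelial permeability across Madin–Darby canine kidney cell monolayer, with atenolol as reference.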

[14] = Solubility of the compound at pH 6.8; assay type: physicochemical; settings: buffer
Summary of the method: (§3)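 Solubility measured in aqueous buffer at pH 1.2 and pH 6.8; reported in […].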

[15] = Solubility of the compound at pH 1.2; assay type: physicochemical; settings: buffer; summary of the method: as §3
[16] = Solubility of the compound in water; assay type: physicochemical
[17] = target: albumin (Homo sapiens, UniProt P02768); assay: Binding affinity to albumin in plasma (unknown origin); assay type: ADME; settings: read-out: PPB (converted)
[18] = Intrinsic clearance in rat liver microsomes; assay type: ADME; settings: read-out: CLH
Summary of the method: (§4)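 Rat or human hepatic microsomes; test compound at 0.5 µM; CLint calculated from elimination ratio between 0 and 20 min; expressed as ml/min/kg.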

[19] = Intrinsic clearance in human liver microsomes; assay type: ADME; settings: read-out: CLH; summary of the method: as §4
[20] = target: Prostaglandin E2 receptor EP4 subtype (Homo sapiens, UniProt P35408); assay: Binding affinity to human EP4 receptor
[21] = target: T5, Prostaglandin E2 receptor EP3 subtype (Homo sapiens, UniProt P43115); assay: Binding affinity to human EP3 receptor
T5 sequence (P43115 whole entry): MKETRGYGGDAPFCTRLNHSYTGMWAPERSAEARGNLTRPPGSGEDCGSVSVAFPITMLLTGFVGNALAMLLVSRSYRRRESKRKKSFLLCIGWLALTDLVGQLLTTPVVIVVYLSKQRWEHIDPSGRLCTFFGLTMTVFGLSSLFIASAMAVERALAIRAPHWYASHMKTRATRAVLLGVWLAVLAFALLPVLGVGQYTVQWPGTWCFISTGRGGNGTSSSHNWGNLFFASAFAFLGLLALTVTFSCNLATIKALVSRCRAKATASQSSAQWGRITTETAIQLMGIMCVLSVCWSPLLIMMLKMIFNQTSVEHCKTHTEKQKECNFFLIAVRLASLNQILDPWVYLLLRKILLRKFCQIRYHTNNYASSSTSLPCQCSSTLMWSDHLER

[22] = target: Prostaglandin E2 receptor EP2 subtype (Homo sapiens, UniProt P43116); assay: Binding affinity to human EP2 receptor
[23] = target: T1, Prostaglandin E2 receptor EP1 subtype; assay: Binding affinity to human EP1 receptor
[24] = target: T1, Prostaglandin E2 receptor EP1 subtype; assay: Antagonist activity human EP1 receptor assessed as inhibition of PGE2-induced intracellular Ca2+ release by cell-based assay; assay type: functional; summary of the method: as §1

albumin, sequence (P02768 whole entry): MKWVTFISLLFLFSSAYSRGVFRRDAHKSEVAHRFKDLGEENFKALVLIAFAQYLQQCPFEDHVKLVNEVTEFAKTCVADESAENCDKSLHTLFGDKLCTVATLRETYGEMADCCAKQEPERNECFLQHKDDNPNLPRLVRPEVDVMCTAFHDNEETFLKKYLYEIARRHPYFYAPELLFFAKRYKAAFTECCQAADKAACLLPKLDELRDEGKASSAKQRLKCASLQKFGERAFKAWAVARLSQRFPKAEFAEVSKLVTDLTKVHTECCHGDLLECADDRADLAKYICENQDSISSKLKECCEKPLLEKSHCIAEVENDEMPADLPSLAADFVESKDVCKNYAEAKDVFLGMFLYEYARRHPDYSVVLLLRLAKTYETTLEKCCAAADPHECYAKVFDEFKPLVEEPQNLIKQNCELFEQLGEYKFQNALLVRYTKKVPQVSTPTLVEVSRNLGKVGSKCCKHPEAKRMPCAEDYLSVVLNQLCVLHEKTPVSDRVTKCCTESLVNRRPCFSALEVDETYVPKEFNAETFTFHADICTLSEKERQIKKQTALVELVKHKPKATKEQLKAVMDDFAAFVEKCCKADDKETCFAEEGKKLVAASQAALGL
Cytochrome P450 2C19, sequence (P33261 whole entry): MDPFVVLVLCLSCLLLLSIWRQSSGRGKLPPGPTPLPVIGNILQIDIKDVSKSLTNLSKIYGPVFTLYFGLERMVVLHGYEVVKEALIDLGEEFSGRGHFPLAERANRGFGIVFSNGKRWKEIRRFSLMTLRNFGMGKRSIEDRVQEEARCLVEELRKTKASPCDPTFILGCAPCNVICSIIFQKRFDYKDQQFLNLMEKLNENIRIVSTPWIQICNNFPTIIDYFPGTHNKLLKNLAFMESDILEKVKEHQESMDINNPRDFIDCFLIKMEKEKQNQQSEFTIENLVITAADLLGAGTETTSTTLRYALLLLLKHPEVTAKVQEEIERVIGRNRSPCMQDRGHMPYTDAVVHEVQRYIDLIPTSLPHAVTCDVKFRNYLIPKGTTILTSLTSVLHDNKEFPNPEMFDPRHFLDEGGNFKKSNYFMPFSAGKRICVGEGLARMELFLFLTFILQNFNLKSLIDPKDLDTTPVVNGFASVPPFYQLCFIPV
Prostaglandin E2 receptor EP2 subtype, sequence (P43116 whole entry): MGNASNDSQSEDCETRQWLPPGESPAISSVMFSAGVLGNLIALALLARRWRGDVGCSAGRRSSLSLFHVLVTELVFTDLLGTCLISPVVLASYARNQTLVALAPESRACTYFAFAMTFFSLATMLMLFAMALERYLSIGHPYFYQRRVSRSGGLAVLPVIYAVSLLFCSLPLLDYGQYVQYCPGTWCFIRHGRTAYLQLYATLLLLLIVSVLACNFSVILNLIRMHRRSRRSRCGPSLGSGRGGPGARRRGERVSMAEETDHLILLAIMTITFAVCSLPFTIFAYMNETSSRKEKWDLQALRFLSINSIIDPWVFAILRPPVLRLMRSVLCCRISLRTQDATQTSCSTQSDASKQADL
Cytochrome P450 3A4, sequence (P08684 whole entry): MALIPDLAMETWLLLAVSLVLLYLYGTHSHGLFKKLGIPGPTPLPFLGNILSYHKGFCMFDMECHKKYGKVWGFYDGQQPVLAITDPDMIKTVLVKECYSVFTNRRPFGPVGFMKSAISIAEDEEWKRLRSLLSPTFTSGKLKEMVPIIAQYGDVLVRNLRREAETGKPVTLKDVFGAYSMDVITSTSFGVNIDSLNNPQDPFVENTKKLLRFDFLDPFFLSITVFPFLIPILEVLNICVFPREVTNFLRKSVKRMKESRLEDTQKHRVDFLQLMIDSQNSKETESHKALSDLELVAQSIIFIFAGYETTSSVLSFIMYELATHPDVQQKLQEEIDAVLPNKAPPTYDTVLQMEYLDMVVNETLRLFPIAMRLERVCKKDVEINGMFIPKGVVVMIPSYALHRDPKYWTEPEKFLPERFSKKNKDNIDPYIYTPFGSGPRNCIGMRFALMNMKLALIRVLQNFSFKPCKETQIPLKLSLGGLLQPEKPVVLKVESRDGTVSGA
Cytochrome P450 2C9, sequence (P11712 whole entry): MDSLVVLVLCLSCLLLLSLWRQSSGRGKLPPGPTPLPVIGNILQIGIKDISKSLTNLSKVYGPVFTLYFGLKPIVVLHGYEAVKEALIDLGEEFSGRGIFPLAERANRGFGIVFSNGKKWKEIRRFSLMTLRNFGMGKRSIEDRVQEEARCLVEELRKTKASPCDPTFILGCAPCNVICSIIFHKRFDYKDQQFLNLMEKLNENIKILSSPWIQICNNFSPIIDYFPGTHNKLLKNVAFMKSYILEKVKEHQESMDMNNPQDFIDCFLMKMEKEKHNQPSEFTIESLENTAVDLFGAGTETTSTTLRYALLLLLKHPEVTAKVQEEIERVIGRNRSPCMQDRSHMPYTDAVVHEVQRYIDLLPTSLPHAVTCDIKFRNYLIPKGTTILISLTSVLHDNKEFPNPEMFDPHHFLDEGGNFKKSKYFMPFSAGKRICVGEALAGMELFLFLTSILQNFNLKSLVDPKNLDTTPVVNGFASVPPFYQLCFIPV
Cytochrome P450 2D6, sequence (P10635 whole entry): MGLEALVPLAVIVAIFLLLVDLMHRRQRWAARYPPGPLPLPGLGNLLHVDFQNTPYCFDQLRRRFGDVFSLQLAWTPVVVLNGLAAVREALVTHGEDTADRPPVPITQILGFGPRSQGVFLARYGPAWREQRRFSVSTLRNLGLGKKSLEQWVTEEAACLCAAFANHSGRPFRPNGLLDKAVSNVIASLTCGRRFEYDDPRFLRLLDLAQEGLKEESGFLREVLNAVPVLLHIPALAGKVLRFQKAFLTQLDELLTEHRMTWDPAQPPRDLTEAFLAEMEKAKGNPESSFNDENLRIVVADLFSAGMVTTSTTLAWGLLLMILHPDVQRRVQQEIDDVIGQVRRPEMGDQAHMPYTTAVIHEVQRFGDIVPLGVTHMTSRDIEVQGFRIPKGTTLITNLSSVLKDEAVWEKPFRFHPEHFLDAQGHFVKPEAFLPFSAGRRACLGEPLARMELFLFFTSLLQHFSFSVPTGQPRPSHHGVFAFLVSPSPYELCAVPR
Prostaglandin E2 receptor EP4 subtype, sequence (P35408 whole entry): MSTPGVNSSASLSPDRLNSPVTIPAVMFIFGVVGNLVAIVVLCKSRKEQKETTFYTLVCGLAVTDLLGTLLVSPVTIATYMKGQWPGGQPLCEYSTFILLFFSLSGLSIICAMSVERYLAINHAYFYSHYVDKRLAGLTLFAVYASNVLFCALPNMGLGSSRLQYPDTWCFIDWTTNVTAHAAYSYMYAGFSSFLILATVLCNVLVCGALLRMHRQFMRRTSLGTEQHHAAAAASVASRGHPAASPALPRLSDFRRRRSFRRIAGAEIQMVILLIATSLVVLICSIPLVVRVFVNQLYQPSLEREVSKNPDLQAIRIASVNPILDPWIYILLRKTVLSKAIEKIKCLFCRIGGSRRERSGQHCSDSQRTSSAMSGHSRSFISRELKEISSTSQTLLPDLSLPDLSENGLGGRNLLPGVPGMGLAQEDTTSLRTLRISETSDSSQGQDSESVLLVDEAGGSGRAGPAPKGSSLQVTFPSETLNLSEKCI

IC50 [1]: 500 nM
Compound: Cc1c(-c2ccccc2)nn(-c2nc(/C=C/C(=O)O)cs2)c1-c1ccccc1

IC50 [1]: > 100 nM
Compound: O=C(O)c1csc(-n2nc(-c3ccccc3)c3c2-c2ccccc2CC3)n1

inhibition [2]: 34%
Compound: Cc1c(-c2ccccc2)nn(-c2nc(C(=O)O)cs2)c1-c1cccnc1

inhibition [2]: 8%
Compound: Cc1c(-c2ccccc2)nn(-c2nc(C(=O)O)cs2)c1-c1cnn(C)c1

IC50 [1]: 130 nM
Compound: O=C(O)c1csc(-n2nc(-c3ccccc3)c(I)c2-c2ccccc2)n1

inhibition [2]: 18%
Compound: COc1c(-c2ccccc2)nn(-c2nc(C(=O)O)cs2)c1-c1ccccc1

inhibition [2]: 10%
Compound: Cc1c(-c2ccccc2)nn(-c2nc(C(=O)O)cs2)c1-c1ccc(N)cc1

IC50 [1]: 330 nM
Compound: Cc1sc(-n2nc(-c3ccccc3)c(C)c2-c2ccccc2)nc1C(=O)O

inhibition [2]: 24%
Compound: Cc1c(-c2ccccc2)nn(-c2ccc(C(=O)O)o2)c1-c1ccccc1

bioavailability [3]: 26% | Cmax [4]: 6.33 µM | AUC(0-inf) [5]: 17.4 µM·h | IC50 [6]: 200 nM | IC50 [8]: > 10000 nM | IC50 [9]: > 10000 nM | IC50 [10]: 6140 nM | IC50 [11]: 5620 nM | IC50 [12]: 7100 nM | Papp [13]: 12.2 ×10⁻⁶ cm/s | solubility [14]: 1010 µg/mL (≈ 2790 µM) | solubility [15]: 867 µg/mL (≈ 2390 µM) | solubility [16]: 865 µg/mL (≈ 2390 µM) | fraction unbound [17]: 0.01 | CLint scaled [18]: 29 mL/min/kg | CLint scaled [19]: 19 mL/min/kg | Ki [20]: > 2700 nM | Ki [21]: > 5000 nM | Ki [22]: > 8700 nM | Ki [23]: 8 nM | IC50 [24]: 60 nM | IC50 [1]: 20 nM
Compound: Nc1c(-c2ccccc2)nn(-c2nc(C(=O)O)cs2)c1-c1ccccc1
Activity [7]: Non-toxic

inhibition [2]: 48%
Compound: Cc1c(-c2ccccc2)nn(-c2cccc(C(=O)O)n2)c1-c1ccccc1

inhibition [2]: 33%
Compound: Cc1c(-c2ccccc2)nn(-c2nc(C(=O)O)co2)c1-c1ccccc1

IC50 [1]: 50 nM
Compound: Cc1c(-c2ccccc2)nn(-c2nc(C(=O)O)cs2)c1-c1cccc(F)c1

IC50 [1]: 20 nM
Compound: O=C(O)c1csc(-n2nc(-c3ccccc3)c3oc4ccccc4c32)n1

IC50 [1]: 60 nM
Compound: O=C(O)c1csc(-n2nc(-c3ccccc3)c(Cl)c2-c2ccccc2)n1

solubility [14]: 57 µg/mL (≈ 159 µM) | solubility [16]: 4 µg/mL (≈ 11.1 µM) | fraction unbound [17]: 0.0032 | CLint scaled [18]: 927 mL/min/kg | CLint scaled [19]: 425 mL/min/kg | IC50 [24]: 40 nM | IC50 [1]: 0.9 nM
Compound: O=C(O)c1csc(-n2nc(-c3ccccc3)c3c2-c2ccccc2C3)n1

IC50 [1]: 150 nM
Compound: O=C(O)c1csc(-n2nc(-c3ccccc3)c(C(F)(F)F)c2-c2ccccc2)n1

solubility [14]: 10 µg/mL (≈ 26.8 µM) | solubility [16]: 20 µg/mL (≈ 53.6 µM) | fraction unbound [17]: 0.0012 | CLint scaled [18]: 236 mL/min/kg | CLint scaled [19]: 149 mL/min/kg | IC50 [24]: 20 nM | IC50 [1]: 2 nM
Compound: O=C(O)c1csc(-n2nc3c(c2-c2ccccc2)CCc2ccccc2-3)n1

IC50 [1]: 100 nM
Compound: Cc1c(-c2ccccc2)nn(-c2nc(C(=O)O)cs2)c1-c1ccc(F)cc1

IC50 [1]: 30 nM
Compound: O=C(O)c1csc(-n2nc(-c3ccccc3)c(F)c2-c2ccccc2)n1

inhibition [2]: -4%
Compound: CCc1c(-c2ccccc2)nn(-c2nc(C(=O)O)cs2)c1-c1ccccc1

IC50 [1]: 20 nM
Compound: O=C(O)c1csc(-n2nc(-c3ccccc3)c(Br)c2-c2ccccc2)n1

inhibition [2]: 24%
Compound: Cc1c(-c2ccccc2)nn(-c2nc(C(=O)O)cs2)c1-c1cncnc1

IC50 [1]: 60 nM
Compound: O=C(O)c1csc(-n2nc(-c3ccccc3)c(O)c2-c2ccccc2)n1

IC50 [1]: 1000 nM
Compound: Cc1c(-c2ccccc2)nn(-c2ccc(C(=O)O)s2)c1-c1ccccc1

IC50 [1]: 80 nM
Compound: Cc1c(-c2ccccc2)nn(-c2nc(C(=O)O)cs2)c1-c1ccsc1

IC50 [8]: > 10000 nM | IC50 [9]: > 10000 nM | IC50 [10]: 4710 nM | IC50 [11]: > 10000 nM | IC50 [12]: 7930 nM | Papp [13]: 51.6 ×10⁻⁶ cm/s | solubility [14]: 401 µg/mL (≈ 1110 µM) | solubility [16]: 129 µg/mL (≈ 357 µM) | fraction unbound [17]: 0.0029 | CLint scaled [18]: 15 mL/min/kg | CLint scaled [19]: 35 mL/min/kg | Ki [22]: > 8700 nM
Compound: Cc1c(-c2ccccc2)nn(-c2nc(C(=O)O)cs2)c1-c1ccccc1
Activity [7]: Non-toxic

inhibition [2]: 26%
Compound: Cc1c(-c2ccccc2)nn(-c2cncc(C(=O)O)c2)c1-c1ccccc1

IC50 [1]: 120 nM
Compound: Cc1c(-c2ccccc2)nn(-c2nc(C(=O)O)cs2)c1-c1cccs1
